Assay outcomes (PubChem BioAssay)
Only some compounds are listed: those with a hit (about 2% of all), similar ones and a draw of the others.
CSN deneddyl inh: blocks human CSN-mediated cullin deneddylation; Purified CSN, SCF-Nedd8-OG deneddylation, fluorescence polarization; inhibition, % at 12.5 µM; hit rate 0.38% among 360,000;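 active means pattern-corrected inhibition above about 35%, with an unprinted fluorescence ratio check between 0.5 and 1.5, limit read from the data, passing the limit was not always enough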
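Assay system: purified human Csn5 enzyme expressed in HEK293T cells; Input: 0.24 nM Csn5 enzyme, final concentration; Reagent: 10 nM SCFSkp2-Nedd8OG; Compound dosing: 12.5 µM single point; Times: reaction 90 min, room temperature; Technique: fluorescence polarization readout.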
DNMT1 block: inhibitors of human DNMT1. P26358. DNMT1 molecular beacon, Hinp1I cleavage, fluorescence. inhibition (reported as % activation of signal), % at 10 µM. hit rate 0.83% among 360,000; in the data active means inhibition above about 50%
STEP block: inhibitors of human striatal-enriched phosphatase STEP | recombinant STEP, OMFP fluorogenic substrate, fluorescence | inhibition, % at 20 µM | hit rate 0.25% among 360,000 | P54829 | AID 588621;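 active means inhibition at 20 µM, scaled per plate between control wells, above about 37%, limit read from the data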
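Measure: Control-normalized % inhibition with plate pattern correction | Test system: STEP phosphatase, cell-free reaction | Medium: pH 6.0 Bis-Tris with DTT and Tween 20 | Technique: Fluorescence, 480/540 nm | Times: Reaction 20 min, ambient temperature | Doses: Single compound dose of 20 µM, 1% DMSO final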
LMPTP block: blocks human LMPTP phosphatase. P24666. recombinant LMPTP-A, OMFP fluorogenic substrate, fluorescence intensity. inhibition, % at 20 µM. hit rate 0.22% among 360,000. AID 651560;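 active means compounds that cut the enzyme signal by at least half of the control window in the single-dose screen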
Target sequence (P24666 whole entry, looked up): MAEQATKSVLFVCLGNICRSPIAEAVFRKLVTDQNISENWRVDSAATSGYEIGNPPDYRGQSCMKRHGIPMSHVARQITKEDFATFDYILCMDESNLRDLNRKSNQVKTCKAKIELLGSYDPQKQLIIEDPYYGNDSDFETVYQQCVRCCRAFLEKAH
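Assay system: LMPTP-A phosphatase enzyme | Input: 0.625 nM enzyme | Also added: Fluorogenic phosphatase substrate OMFP at 400 µM final | Compound dosing: One test concentration per compound, 20 µM, with 3% DMSO overall | Schedule: 50 min enzyme reaction at room temperature, protected from light | Signal: Fluorescence intensity | Benchmarks: no-enzyme and uninhibited controls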
SUMO1-SIM PPI: alters human SUMO1 binding to SIM partners | inhibition, % at 20 µM | hit rate 0.33% among 360,000 | SUMO1 binding to a labelled peptide, TR-FRET, 1 h | P63165; in the data active means inhibition above about 37%
Target sequence (P63165 whole entry, looked up): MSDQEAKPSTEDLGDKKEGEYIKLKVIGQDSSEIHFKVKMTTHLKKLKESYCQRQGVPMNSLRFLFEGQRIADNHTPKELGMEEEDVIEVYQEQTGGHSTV
Scp-1 inhibitor: Scp-1 (human) phosphatase inhibition. Recombinant Scp1, phosphopeptide, malachite green phosphate absorbance. inhibition, % at 20 µM. hit rate 0.88% among 340,000;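 active means inhibition above about 50% at 20 µM, limit read from the data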
Target sequence (Q9GZU7 76-261 limits assumed): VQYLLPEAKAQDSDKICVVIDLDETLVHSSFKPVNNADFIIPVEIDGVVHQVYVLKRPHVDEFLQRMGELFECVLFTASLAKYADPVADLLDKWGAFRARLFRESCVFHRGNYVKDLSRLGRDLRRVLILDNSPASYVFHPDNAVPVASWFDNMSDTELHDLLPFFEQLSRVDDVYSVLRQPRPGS
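Times: enzyme reaction 45 min at room temperature, colour 5 min, stabilisation 30 min. Material: SCP-1 catalytic fragment, aa 76-261. Medium: Acidic Tris acetate buffer with magnesium and detergent. Signal: colorimetric free-phosphate detection, absorbance 630 nm. Read-out basis: % inhibition of SCP-1 phosphate liberation. Reagent: Phosphorylated 17-residue peptide substrate.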
STEP inh conf: confirmation of human STEP phosphatase inhibitors; shares compounds with STEP block; recombinant STEP, OMFP fluorogenic substrate, fluorescence; inhibition, % at 20 µM; hit rate 32% among 520; call rule not given here
Numbers stand for hits; - = inactive; . = not tested or not shown.

SMILES	CSN deneddyl inh	DNMT1 block	STEP block	LMPTP block	SUMO1-SIM PPI	Scp-1 inhibitor	STEP inh conf
S=C(NCCCN1CCOCC1)Nc1cccc(-c2nnc3n2CCCCC3)c1	-	-	42	-	-	-	-
O=C(NC1CCCCC1)C1c2ccccc2OCC(=O)N1Cc1cccnc1 (stereo not drawn)	-	.	.	-	-	.	.
O=C(Nc1cccc(Cl)c1)Nc1ccc2c(c1)C(=O)OC2	-	-	112	-	-	-	-
CCOC(=O)C1(C)Oc2ccccc2C(c2ccc(OC)cc2)=C1C(=O)OC (stereo not drawn)	-	-	-	-	-	-	.
NC(=O)C1(N2CCCCC2)CCN(C(=S)Nc2ccc(S(N)(=O)=O)cc2)CC1	-	-	92	-	-	-	63
Cc1cc(-c2nnc3sc(-c4ccc(Cl)cc4Cl)nn23)n[nH]1	-	-	86	-	-	-	-
CC(OC(=O)C12CC3CC(CC(O)(C3)C1)C2)C(N)=O (stereo not drawn)	-	-	-	-	-	-	.
O=S(=O)(c1ccccc1)N1CCN(C(=S)NCCCN2CCOCC2)CC1	-	-	49	-	-	-	-
COc1ccc(CN2CC(=O)N(c3cc(Cl)ccc3OC)C2=S)cc1OC	-	-	-	-	-	-	.
Cc1ccc(NC(=O)C(c2ccccc2)N2CCN(CC(=O)N3CCOCC3)CC2)cc1Cl (stereo not drawn)	-	-	46	-	-	-	-
O=C(N/N=C/C(Cl)=C/c1ccc([N+](=O)[O-])cc1)C(=O)Nc1cccc(C(=O)O)c1	-	-	46	-	-	-	-
COCCn1c(SCC(=O)Nc2ccc3[nH]c(=O)[nH]c3c2)nc2ccccc2c1=O	-	-	38	-	-	-	-
O=C1c2ccccc2C(=O)c2c(NCc3cccnc3)cccc21	-	-	-	-	-	-	.
Cc1ccccc1C(=O)NCCCCc1ccccc1	-	-	46	-	-	-	-
CSCCC(NC(=O)c1ccco1)C(=O)N1CCN(C(c2ccccc2)c2ccccc2)CC1 (stereo not drawn)	-	-	-	-	-	-	.
S=C(NCCCN1CCOCC1)Nc1ccc(-c2nc3ccccc3[nH]2)cc1	-	-	65	-	-	-	40
CCc1ccc(/C=C2/SC(=S)N(CCC(=O)Nc3cccc(C(=O)O)c3)C2=O)cc1	-	-	-	-	-	-	.
O=C(CC(=O)c1cccc([N+](=O)[O-])c1)Nc1ccccc1Cl	-	-	120	-	-	-	-
COc1ccc(/C=C2/SC(c3ccc(C)cc3)=NC2=O)cc1OC	-	-	-	-	-	-	.
CC(C)c1ccc(N2C(=O)C(Cl)=C(N3CCOCC3)C2=O)cc1	-	-	42	-	-	-	-
O=c1oc2ccccc2c2[nH]ccc12	-	-	-	-	-	-	.
Cc1cc(C)c2nc(-c3ccccn3)cc(C(=O)Nc3ccc(S(=O)(=O)Nc4onc(C)c4C)cc3)c2c1	-	68	41	-	-	-	72
CCc1ccc(CN2CCN(c3ncccn3)CC2)cc1	-	-	-	-	-	-	.
O=C(OC1CCOC1=O)c1ccc(Cl)c(S(=O)(=O)N2CCCCC2)c1 (stereo not drawn)	-	-	-	-	-	-	.
O=C(O)Cn1cc(/C=C2/NC(=O)N(c3ccc(Cl)cc3)C2=O)c2ccccc21	-	-	-	-	-	-	.
SMILES	CSN deneddyl inh	DNMT1 block	STEP block	LMPTP block	SUMO1-SIM PPI	Scp-1 inhibitor	STEP inh conf
CC1(C)Cc2c(sc(NC(=O)C(=O)NCCCN3CCOCC3)c2C(N)=O)CO1	-	-	40	-	-	-	-
Cc1ccc(S(=O)(=O)/N=C2/NC(=O)/C(=C\c3ccco3)S2)cc1	-	-	-	-	-	-	.
Cc1cccc(NC(=O)CN2CCN(C(=O)CNC(=O)c3ccc(-c4ccccc4)cc3)CC2)c1C	-	-	-	-	-	.	.
COc1ccc(NC(=S)N(CCc2ccc(OC)c(OC)c2)Cc2ccccn2)cc1	-	-	48	-	-	-	-
CCCCCn1c(SCC(=O)c2ccccc2)nc2cc(C(=O)NCC3CCCO3)ccc2c1=O (stereo not drawn)	-	-	-	-	-	-	.
NS(=O)(=O)c1ccc(NC(=S)N2CCC(Cc3ccccc3)CC2)cc1	-	-	80	-	-	-	31
COCCn1c(SCCN2CCOCC2)nc2c1c(=O)[nH]c(=O)n2C	-	-	60	-	-	-	-
O=C(NCc1ccccc1Br)c1ccc2c(c1)OCCO2	-	-	-	-	-	-	.
Cc1cccc2c(C(=O)N3CCN(c4ccccn4)CC3)cc(-c3cccc(Br)c3)nc12	-	-	69	-	-	-	-
CCOc1cc(CNc2ccc(CNc3ncn[nH]3)cc2)ccc1OCc1ccccc1	-	-	-	-	-	-	.
CCCC(=O)Nc1cc(-c2nn(C)c(=O)c3ccccc23)ccc1N1CCOCC1	-	-	42	-	-	-	-
COC(=O)CC/C(=N/Nc1ccc(Cl)c(Cl)c1)C(=O)OC	-	-	-	-	-	-	.
Cc1nn(C)cc1/C=N/NC(=S)Nc1ccccc1	-	-	76	-	-	-	50
Cc1ccc(C(=O)Nc2ccc(C(=O)N/N=C/c3cccnc3)cc2)cc1	-	-	75	-	-	-	-
CCCC(C)NC(=O)c1ccc(F)cc1 (stereo not drawn)	-	-	-	-	-	-	.
C/C(=N\NC(=O)c1ccc(OC2OCCOC2Oc2ccc(C(=O)N/N=C(\C)c3ccncc3)cc2)cc1)c1ccncc1 (stereo not drawn)	99	-	45	66	78	-	-
Cc1ccc(CNC(=O)CSc2nc(=O)n3ccc(C)cc3n2)cc1	-	-	-	-	-	.	.
Cc1cc(C)c2c(n1)SCC(=O)N2CC(=O)Nc1cccc(Cl)c1	-	-	-	-	-	-	.
CN1CCN(C2=NC(=O)/C(=C/c3ccccc3OS(=O)(=O)c3ccccc3)S2)CC1	-	-	47	-	-	-	-
CN1C(=O)N(CC(=O)N2CCN(S(=O)(=O)c3ccc(Cl)s3)CC2)C(=O)C12CCCCC2	-	-	-	-	-	-	.
O=C(Nc1cccc(O)c1)C1CC(c2cccc(Br)c2)=NO1 (stereo not drawn)	-	-	79	-	-	-	-
Cc1cccc(NC(=O)c2cc3c(=O)n4ccccc4nc3s2)c1	-	-	84	-	-	-	-
COC(=O)c1c(NC(=O)C(=O)NCCCN2CCOCC2)sc2c1CC(C)(C)OC2	-	-	-	-	-	-	.
COC(=O)c1ccccc1CSc1nsc(/C=C/N(C)C)c1C#N	-	-	86	-	-	-	103
O=C(COc1ccc(/C=N/NC(=O)c2ccncc2)cc1)Nc1ccc([N+](=O)[O-])cc1	-	-	80	-	42	-	84
